Assay [1] has as its system Aspergillus nidulans. Put plainly: Inhibition of Aspergillus nidulans FcyB expressed in germinating conidiospores of UapA, UapC, AzgA, FurD, FurA, FcyB, CntA transporter deficient Aspergillus nidulans assessed as suppression of [2,8 3H]-hypoxanthine uptake at 0.5 mM after 1 min by scintillation counting method. In short, it runs like this: (§1)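 Competition uptake in germinating conidiospores of a Δ7 strain carrying single-copy fcyB driven by the uapA promoter, selected by pabA1 complementation. 0.5 μM ³H-substrate (adenine for line 1, hypoxanthine for line 3) was added together with a 1000-fold excess (500 μM) of analogue. Uptake was stopped after 1 min by freezing, immediate centrifugation and washing. Three experiments, each in triplicate.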

The nature of assay [2]: Inhibition of Aspergillus nidulans FcyB expressed in germinating conidiospores of UapA, UapC, AzgA, FurD, FurA, FcyB, CntA transporter deficient Aspergillus nidulans assessed as suppression of [2,8 3H]-adenine uptake after 1 min by scintillation counting method. In short, it runs like this:
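In germinating conidiospores of a Δ7 strain expressing only FcyB (uapA promoter), 0.5 μM ³H-adenine uptake was measured over 1 min against varying analogue concentrations. Ki was derived from IC50 by Cheng–Prusoff, Ki = IC50/(1+[S]/Km), with [S] as the fixed radiolabelled substrate concentration. Values are averages of at least three independent experiments with three replicates per concentration point.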

The subject of assay [3] is Aspergillus nidulans. As to the kind of experiment: Inhibition of Aspergillus nidulans FcyB expressed in germinating conidiospores of UapA, UapC, AzgA, FurD, FurA, FcyB, CntA transporter deficient Aspergillus nidulans assessed as [2,8 3H]-adenine uptake at 0.5 mM after 1 min by scintillation counting method relative to control. The arrangement: scale not given: the % may be the effect or the level left. The essentials:
as §1

Each structure is given as a SMILES string. Activity calls are given as the source filed them. No cut-off for these calls is given here.

Data on six compounds can be found in ChEMBL document CHEMBL3856282, “Design and synthesis of purine analogues as highly specific ligands for FcyB, a ubiquitous fungal nucleobase transporter” (Bioorg Med Chem, 2016).

Usually Ki stands for a dissociation constant, usually derived from enzyme kinetics or from competition with a known ligand. Take `c1ccc(CNc2nccc3c2ncn3C2CCCC2)cc1`: in assay [1], the inhibition entry was “Active”. Besides, in assay [2], the Ki came out at 21 µM. Further, in assay [3], the Activity was below 10%.

With `CC(C)n1cnc2c(NCc3ccccc3)nccc21`, the inhibition entry in assay [1] was “Active”. For the same compound, the Ki in assay [2] stood at 5 µM. Moreover, in assay [3], the Activity was below 10%.

For the compound `Nc1nccc2c1ncn2C1CCCC1`, in assay [1], the inhibition entry was “Active”. The Ki in assay [2] worked out at 18 µM. Also, the Activity in assay [3] was below 10%.

Consider `CN(C)CCNc1nccc2c1ncn2C1CCCC1`, for which, in assay [1], the inhibition result was “Active”. In addition, the Ki in assay [2] was found to be 95 µM. In addition, the Activity in assay [3] was below 10%.

On to `CN1CCN(c2nccc3c2ncn3C2CCCC2)CC1`, for which, in assay [1], the inhibition entry was “Active”. Also, the Ki in assay [2] is 38 µM. Besides, the Activity in assay [3] is below 10%.

`CC(C)n1cnc2c(NCCN(C)C)nccc21`: the inhibition result in assay [1] is “Active”. The Ki in assay [2] was determined as 72 µM. The Activity in assay [3] was below 10%.
